According to PubChem BioAssay AID602246 (The Scripps Research Institute Molecular Screening Center, 2012):
Unmarked numbers belong to inactive results. Calls of active or inactive are those of the source.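 The calls were made as follows: active = t-test against the solvent control gives p below 0.05 and normalized ATPase activity falls by at least 10%; inactive = the rest.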

Experiment: RTF inhibitors lowering myofibrillar ATP hydrolysis – biochemical, absorbance, porcine cardiac myofibrils, powder samples, mechanism study for cardiac RTF inhibitor project, late-stage follow-up (AID 602246)
Details: ATPase Pi absorbance 660 nm, at 10 µM, hits give low values
Procedure, shortened: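 Assay system: porcine cardiac myofibrils; buffer or medium: pH 7.0 pCa buffer with DTT; also added: 3.02 mM ATP, EC50 calcium; times: 5 min compound preincubation, then 7 min ATPase reaction, 25 °C; measured by: Fiske-Subbarow colorimetric phosphate absorbance at 660 nm, TCA-stopped; control set: DMSO-only wells as reference control; repeats: five replicate wells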

Compound	normalized ATPase activity
COc1cccc2c1NC(C(=O)O)C1CC=CC21 (stereo not given)	1.03
O=C(O)c1ccc2nc(-c3ccco3)c(-c3ccco3)nc2c1	1.03
O=C(O)c1cccc(-n2cccc2/C=C2/NC(=O)N(c3ccc(Cl)cc3)C2=O)c1	0.975
O=C(O)c1ccc2c(c1)[C@@H]1C=CC[C@@H]1[C@H](c1ccccn1)N2	0.982
NCCCCCCNS(=O)(=O)c1cccc2c(Cl)cccc12	0.854 (active)
